# ChEMBL document CHEMBL5303300, “EUbOPEN Chemogenomics Library - Multiplex” (2023)
# “And” between values parts separate entries of the source, which are not always exact repeats. Equal values may be shown once.
# Tests used:
# Fibroblast = assay: Multiplex assay against human fibroblast; assay type: toxicity, cell-based; conditions: number of replicates 2
# Method in brief: (§1)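 With compound added, live cells were imaged on a CQ1 microscope at 37°C and 5% CO2; staining with Hoechst33342, BioTracker Green Microtubule Cytoskeleton Dye, MitoTracker Red and Annexin V Alexa Fluor 680 had been done at seeding. The CellPathfinder machine-learning gating scheme split cells into Hoechst high-intensity objects or normal cells, normal cells into healthy, pyknosed or fragmented nuclei, and pyknosed cells into mitotic or apoptotic. The tubulin, mitochondrial-mass and membrane-permeability phenotypes are per cents of healthy-nucleus cells.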
# HEK-293T = assay: Multiplex assay against HEK293T; assay type: toxicity, cell-based; conditions: human, number of replicates 2; method in brief: as §1
# [1] = 12 h, 1 µM, compound concentration 1 uM
# [2] = 12 h, 10 µM, compound concentration 10 uM
# [3] = 24 h, 1 µM, compound concentration 1 uM
# [4] = 24 h, 10 µM, compound concentration 10 uM
# [5] = 48 h, 1 µM, compound concentration 1 uM
# [6] = 48 h, 10 µM, compound concentration 10 uM
smiles,measurement,setting,value
COc1c(OCCCN2CCOCC2)ccc2c1N=C(NC(=O)c1cnc(N)nc1)N1CCN=C21 [COPANLISIB],Population Apoptotic (%),Fibroblast; [1],39% and 50%
same,Population Fragmented Nuclei (%),Fibroblast; [1],8% and 10%
same,Population Healthy Nuclei (%),Fibroblast; [1],65% and 63%
same,Population Hoechst High Intensity Objects (%),Fibroblast; [1],0%
same,Population Membrane Permeable-Phenotype (%),Fibroblast; [1],1% and 7%
same,Population Mitochondria Different-Phenotype (%),Fibroblast; [1],0% and 3%
same,Population Mitotic Cells (%),Fibroblast; [1],60% and 50%
same,Population Normal (%),Fibroblast; [1],100%
same,Population Pyknosed Nuclei (%),Fibroblast; [1],26%
same,Population Tubulin-Different-Phenotype (%),Fibroblast; [1],1% and 7%
same,Total Cell Count,Fibroblast; [1],157 and 180
same,Population Apoptotic (%),Fibroblast; [2],52% and 45%
same,Population Fragmented Nuclei (%),Fibroblast; [2],10% and 13%
same,Population Healthy Nuclei (%),Fibroblast; [2],77% and 74%
same,Population Hoechst High Intensity Objects (%),Fibroblast; [2],0%
same,Population Membrane Permeable-Phenotype (%),Fibroblast; [2],7% and 2%
same,Population Mitochondria Different-Phenotype (%),Fibroblast; [2],3% and 2%
same,Population Mitotic Cells (%),Fibroblast; [2],47% and 54%
same,Population Normal (%),Fibroblast; [2],100%
same,Population Pyknosed Nuclei (%),Fibroblast; [2],12% and 11%
same,Total Cell Count,Fibroblast; [2],149 and 188
same,Population Apoptotic (%),Fibroblast; [3],48% and 57%
same,Population Fragmented Nuclei (%),Fibroblast; [3],14% and 8%
same,Population Healthy Nuclei (%),Fibroblast; [3],60% and 71%
same,Population Hoechst High Intensity Objects (%),Fibroblast; [3],0%
same,Population Membrane Permeable-Phenotype (%),Fibroblast; [3],2% and 5%
same,Population Mitochondria Different-Phenotype (%),Fibroblast; [3],1% and 2%
same,Population Mitotic Cells (%),Fibroblast; [3],51% and 42%
same,Population Normal (%),Fibroblast; [3],100%
same,Population Pyknosed Nuclei (%),Fibroblast; [3],25% and 20%
same,Population Tubulin-Different-Phenotype (%),Fibroblast; [3],2% and 5%
same,Total Cell Count,Fibroblast; [3],155 and 165
same,Population Apoptotic (%),Fibroblast; [4],76% and 60%
same,Population Fragmented Nuclei (%),Fibroblast; [4],18% and 16%
same,Population Healthy Nuclei (%),Fibroblast; [4],63% and 72%
same,Population Hoechst High Intensity Objects (%),Fibroblast; [4],0%
same,Population Membrane Permeable-Phenotype (%),Fibroblast; [4],3% and 0%
same,Population Mitochondria Different-Phenotype (%),Fibroblast; [4],2% and 1%
same,Population Mitotic Cells (%),Fibroblast; [4],23% and 39%
same,Population Normal (%),Fibroblast; [4],100%
same,Population Pyknosed Nuclei (%),Fibroblast; [4],17% and 11%
same,Population Tubulin-Different-Phenotype (%),Fibroblast; [4],9% and 2%
same,Total Cell Count,Fibroblast; [4],174 and 209
same,Population Apoptotic (%),Fibroblast; [5],73% and 57%
same,Population Fragmented Nuclei (%),Fibroblast; [5],7% and 14%
same,Population Healthy Nuclei (%),Fibroblast; [5],70% and 71%
same,Population Hoechst High Intensity Objects (%),Fibroblast; [5],0%
same,Population Membrane Permeable-Phenotype (%),Fibroblast; [5],6% and 10%
same,Population Mitochondria Different-Phenotype (%),Fibroblast; [5],0%
same,Population Mitotic Cells (%),Fibroblast; [5],26% and 42%
same,Population Normal (%),Fibroblast; [5],100%
same,Population Pyknosed Nuclei (%),Fibroblast; [5],21% and 14%
same,Population Tubulin-Different-Phenotype (%),Fibroblast; [5],2% and 3%
same,Total Cell Count,Fibroblast; [5],140 and 176
same,Population Apoptotic (%),Fibroblast; [6],68% and 77%
same,Population Fragmented Nuclei (%),Fibroblast; [6],15% and 18%
same,Population Healthy Nuclei (%),Fibroblast; [6],70%
same,Population Hoechst High Intensity Objects (%),Fibroblast; [6],1% and 0%
same,Population Membrane Permeable-Phenotype (%),Fibroblast; [6],11% and 4%
same,Population Mitochondria Different-Phenotype (%),Fibroblast; [6],1% and 2%
same,Population Mitotic Cells (%),Fibroblast; [6],32% and 22%
same,Population Normal (%),Fibroblast; [6],98% and 100%
same,Population Pyknosed Nuclei (%),Fibroblast; [6],14% and 10%
same,Total Cell Count,Fibroblast; [6],176 and 205
same,Population Apoptotic (%),HEK-293T; [1],66% and 65%
same,Population Fragmented Nuclei (%),HEK-293T; [1],7% and 3%
same,Population Healthy Nuclei (%),HEK-293T; [1],66% and 82%
same,Population Hoechst High Intensity Objects (%),HEK-293T; [1],14% and 12%
same,Population Membrane Permeable-Phenotype (%),HEK-293T; [1],2% and 1%
same,Population Mitochondria Different-Phenotype (%),HEK-293T; [1],43% and 39%
same,Population Mitotic Cells (%),HEK-293T; [1],33% and 34%
same,Population Normal (%),HEK-293T; [1],85% and 87%
same,Population Pyknosed Nuclei (%),HEK-293T; [1],25% and 13%
same,Population Tubulin-Different-Phenotype (%),HEK-293T; [1],57% and 58%
same,Total Cell Count,HEK-293T; [1],337 and 345
same,Population Apoptotic (%),HEK-293T; [2],67% and 62%
same,Population Fragmented Nuclei (%),HEK-293T; [2],7% and 2%
same,Population Healthy Nuclei (%),HEK-293T; [2],74% and 83%
same,Population Hoechst High Intensity Objects (%),HEK-293T; [2],13% and 11%
same,Population Membrane Permeable-Phenotype (%),HEK-293T; [2],1% and 0%
same,Population Mitochondria Different-Phenotype (%),HEK-293T; [2],60% and 66%
same,Population Mitotic Cells (%),HEK-293T; [2],32% and 37%
same,Population Normal (%),HEK-293T; [2],86% and 88%
same,Population Pyknosed Nuclei (%),HEK-293T; [2],18% and 13%
same,Population Tubulin-Different-Phenotype (%),HEK-293T; [2],68% and 71%
same,Total Cell Count,HEK-293T; [2],237 and 220
same,Population Apoptotic (%),HEK-293T; [3],76% and 67%
same,Population Fragmented Nuclei (%),HEK-293T; [3],5% and 3%
